Test results: ChEMBL document CHEMBL5055620, “Design, Synthesis, and Structural Characterization of Lysine Covalent BH3 Peptides Targeting Mcl-1” (J Med Chem, 2021)
Blank lines part the entries; values can stand above or below the molecule they belong to. The source made the active and inactive calls. The rule behind the calls is not given here. Non-standard residues stand in square brackets, D forms with d. Residues, ends and D or L forms follow the SMILES beside them. ξ: configuration not given here. *: point of attachment. Benzoyl(2-OMe,5-SO2F) = COc1ccc(S(=O)(=O)F)cc1C(=O)*; Benzoyl(3-SO2F) = O=C(c1cccc(S(=O)(=O)F)c1)*; Benzoyl(4-SO2F) = O=C(c1ccc(S(=O)(=O)F)cc1)*; X1 = Cc1ccc(S(=O)(=O)F)cc1C(=O)*; hSer = N[C@@H](CCO)C(=O)O; Nle = CCCC[C@H](N)C(=O)O; Dap = NC[C@H](N)C(=O)O; ξAbu = CCC(N)C(=O)O

How the values were obtained:
[1] = biological target: T1, Induced myeloid leukemia cell differentiation protein Mcl-1 (Homo sapiens, UniProt Q07820); assay: Binding affinity to human Mcl-1 assessed as covalent adduct formation by measuring band shift at 100 uM measured after 2 hrs by SDS-PAGE analysis
T1 sequence (Q07820 whole entry, the tested form may be a part): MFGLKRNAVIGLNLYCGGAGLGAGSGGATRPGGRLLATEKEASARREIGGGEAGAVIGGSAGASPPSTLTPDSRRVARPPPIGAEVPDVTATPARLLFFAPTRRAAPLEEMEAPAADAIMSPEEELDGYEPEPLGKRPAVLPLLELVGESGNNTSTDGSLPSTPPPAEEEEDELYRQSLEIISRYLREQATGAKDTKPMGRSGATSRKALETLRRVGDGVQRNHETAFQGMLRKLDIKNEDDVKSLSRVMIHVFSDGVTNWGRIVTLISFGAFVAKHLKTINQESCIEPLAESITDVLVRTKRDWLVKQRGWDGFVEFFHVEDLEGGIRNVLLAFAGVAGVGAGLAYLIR
Procedure, shortened: (§1)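 Protein (hMcl-1 His-tagged construct, or His-tagged hBfl-1 residues 1–149) at 10 μM was incubated with or without agent at 100 μM for 2 h at room temperature in 25 mM TRIS pH 7.5, 150 mM NaCl, 1 mM DTT. Samples were run on 12% Bis-Tris SDS-PAGE with MOPS running buffer and Coomassie-type stained.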

[2] = biological target: T2, Bcl-2-related protein A1 (Homo sapiens, UniProt Q16548); assay: Inhibition of human Bfl-1 (1 to 149 residues) expressed in Rosetta-gami (DE3) using biotinylated-BH3 peptide as substrate measured after 2 hrs by DELFIA displacement assay
T2 sequence (Q16548 whole entry): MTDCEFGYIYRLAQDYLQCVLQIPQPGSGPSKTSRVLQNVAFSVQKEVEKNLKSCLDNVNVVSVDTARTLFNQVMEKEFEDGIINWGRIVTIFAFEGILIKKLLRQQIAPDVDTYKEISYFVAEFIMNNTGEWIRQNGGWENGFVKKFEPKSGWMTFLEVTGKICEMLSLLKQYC

[3] = biological target: T3, Bcl-2-related protein A1 (Homo sapiens) (UniProt Q16548); assay: Binding affinity to human Bfl-1 assessed as covalent adduct formation by measuring band shift at 100 uM measured after 2 hrs by SDS-PAGE analysis; procedure, shortened: as §1
T3 sequence (whole entry): T2 sequence (Q16548 whole entry)

[4] = biological target: T1, Induced myeloid leukemia cell differentiation protein Mcl-1; assay: Degradation of human Mcl-1 in A549 cells assessed as decrease in Mcl-1 protein levels with DMSO for 1 hr by spiking cell lysate assay; type: cell-based
Procedure, shortened: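 A549 cells (Ham's F-12/GlutaMAX, 10% FBS, PenStrep, 0.5 μg/mL puromycin) were lysed 20 min on ice in Tris pH 7.4/Triton/deoxycholate/SDS/IGEPAL/EDTA buffer with protease and phosphatase inhibitors, then centrifuged. Protein-quantified supernatants were incubated 1 h at 37 °C with DMSO or 100 μM agent. Immunoblot used PVDF, anti-Mcl-1 and anti-β-tubulin (4 °C overnight), and ECL.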

[5] = system: A549; assay: Induction of decrease in human Mcl-1 level in A549 cells measured up to 100 uM in presence of carfilzomib treated for 2 hrs by Western blot analysis; type: functional, cell-based
Procedure, shortened: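 A549 cells were treated 2 h with DMSO, 50 or 100 μM agent, with or without 30 min pre-treatment with 1 μM carfilzomib. Lysates were immunoblotted for Mcl-1 and β-tubulin. Densitometry gave Mcl-1 relative to β-tubulin from two independent experiments. Significance was by one-way ANOVA with Dunnett post-test.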

[6] = biological target: T1, Induced myeloid leukemia cell differentiation protein Mcl-1; assay: Inhibition of human Mcl-1 assessed as inhibition constant by DELFIA displacement assay
Procedure, shortened: (§2)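 His-tagged hMcl-1 (16 nM) and Eu-N1 anti-6xHis antibody (22.2 ng/well) were pre-bound for 2 h to streptavidin wells coated with biotinylated BIM BH3 peptide (600 ng/mL). Test peptide was then added for 0–40 min at RT, followed by washing, enhancement solution and time-resolved fluorescence at ex 340/em 615 nm. kobs was taken from the slope of % inhibition versus time. Ki and kinact came from a hyperbolic fit of kobs against concentration.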

[7] = biological target: T1, Induced myeloid leukemia cell differentiation protein Mcl-1; assay: Binding affinity to human Mcl-1 in human A549 cells assessed as denaturation thermal shift at 100 uM by cellular thermal shift assay; type: cell-based
Procedure, shortened: (§3)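 Cellular thermal shift: one million A549 cells were plated overnight and treated 1 h with 1% DMSO or 100 μM agent. Cells were harvested, protease inhibitors added, and heated 3 min at various temperatures. After lysis, the supernatant was analysed by western blot for Mcl-1.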

[8] = biological target: T1, Induced myeloid leukemia cell differentiation protein Mcl-1; assay: Inhibition of human Mcl-1 assessed as Kinact by DELFIA displacement assay; procedure, shortened: as §2
[9] = Stability of the compound in pH 7.4 buffer assessed as intact compound after 3.5 hrs by one-dimensional 1H-NMR analysis; type: physicochemical; settings: read-out: Stability
[10] = Stability of the compound in pH 7.4 buffer assessed as half life by one-dimensional 1H-NMR analysis; type: physicochemical
[11] = biological target: T1, Induced myeloid leukemia cell differentiation protein Mcl-1; assay: Binding affinity to human Mcl-1 assessed as covalent adduct formation by measuring increase in molecular weight at 100 uM by mass spectrometry analysis
[12] = system: A549; assay: Prevention of thermal denaturation of proteins in human A549 cells assessed as rescue of protein level at 100 uM by Western blotting analysis; type: functional, cell-based; procedure, shortened: as §3
[13] = biological target: T1, Induced myeloid leukemia cell differentiation protein Mcl-1; assay: Inhibition of human Mcl-1 (172 to 323 residues) expressed in Escherichia coli BL21 using biotinylated-BH3 peptide as substrate measured after 2 hrs by DELFIA displacement assay

Molecule: CC[C@H](C)[C@H](NC(=O)[C@H](CCCNC(=N)N)NC(=O)[C@H](CCCNC(=N)N)NC(=O)[C@H](CC(C)C)NC(=O)[C@H](CCC(N)=O)NC(=O)[C@H](CCC(=O)O)NC(=O)[C@H](C)NC(=O)[C@@H](NC(=O)[C@H](CNC(=O)c1cc(S(=O)(=O)F)ccc1OC)NC(C)=O)[C@@H](C)CC)C(=O)NCC(=O)N[C@@H](CC(=O)O)C(=O)N[C@@H](CCCNC(=N)N)C(=O)N[C@@H](Cc1ccccc1)C(N)=O (Ac-[Dap](Benzoyl(2-OMe,5-SO2F))IAEQLRRIGDRF-NH2)
- Activity [1]: Active
- IC50 [2]: > 250 nM
- Activity [3]: inactive
- Activity [4]: inactive
- Activity [5]: Active
- Ki [6]: 17 nM
- Activity [7]: inactive
- Kinact [8]: 0.943 min⁻¹
- remaining at 3.5 h [9]: 100%
- half-life [10]: > 210 min
- Activity [11]: Active
- Activity [12]: inactive
- IC50 [13]: 23.6 nM

Molecule: CC[C@H](C)[C@H](NC(=O)[C@H](CCCNC(=N)N)NC(=O)[C@H](CCCNC(=N)N)NC(=O)[C@H](CC(C)C)NC(=O)[C@H](CCC(N)=O)NC(=O)[C@H](CCC(=O)O)NC(=O)[C@H](C)NC(=O)[C@@H](NC(=O)[C@H](CNC(=O)c1cccc(S(=O)(=O)F)c1)NC(C)=O)[C@@H](C)CC)C(=O)NCC(=O)N[C@@H](CC(=O)O)C(=O)N[C@@H](CCCNC(=N)N)C(=O)N[C@@H](Cc1ccccc1)C(N)=O (Ac-[Dap](Benzoyl(3-SO2F))IAEQLRRIGDRF-NH2)
- IC50 [2]: > 400 nM
- IC50 [13]: 23 nM

Molecule: CC[C@H](C)[C@H](NC(=O)[C@H](CCCNC(=N)N)NC(=O)[C@H](CCCNC(=N)N)NC(=O)[C@H](CC(C)C)NC(=O)[C@H](CCC(N)=O)NC(=O)[C@H](CCC(=O)O)NC(=O)[C@H](C)NC(=O)[C@@H](NC(=O)[C@H](CNC(=O)c1ccc(S(=O)(=O)F)cc1)NC(C)=O)[C@@H](C)CC)C(=O)NCC(=O)N[C@@H](CC(=O)O)C(=O)N[C@@H](CCCNC(=N)N)C(=O)N[C@@H](Cc1ccccc1)C(N)=O (Ac-[Dap](Benzoyl(4-SO2F))IAEQLRRIGDRF-NH2)
- IC50 [2]: > 5000 nM
- IC50 [13]: 94 nM

Molecule: CC[C@H](C)[C@H](NC(=O)[C@H](CCCNC(=N)N)NC(=O)[C@H](CCCNC(=N)N)NC(=O)[C@H](CC(C)C)NC(=O)[C@H](CCC(N)=O)NC(=O)[C@H](CCC(=O)O)NC(=O)[C@H](C)NC(=O)[C@@H](NC(=O)[C@H](CNC(=O)c1cc(S(=O)(=O)F)ccc1C)NC(C)=O)[C@@H](C)CC)C(=O)NCC(=O)N[C@@H](CC(=O)O)C(=O)N[C@@H](CCCNC(=N)N)C(=O)N[C@@H](Cc1ccccc1)C(N)=O (Ac-[Dap](X1)IAEQLRRIGDRF-NH2)
- Activity [1]: Active
- IC50 [2]: > 1000 nM
- Activity [3]: inactive
- Ki [6]: 37 nM
- Kinact [8]: 1.16 min⁻¹
- remaining at 3.5 h [9]: > 80%
- half-life [10]: > 210 min
- Activity [11]: Active
- Activity [12]: inactive
- IC50 [13]: 19.1 nM

Molecule: CCC(NC(=O)[C@H](CCC(N)=O)NC(=O)[C@H](C)NC(=O)[C@@H](NC(=O)[C@H](C)N)[C@@H](C)CC)C(=O)N[C@@H](CC(C)C)C(=O)N[C@@H](CCCNC(=N)N)C(=O)N[C@@H](CCCNC(=N)N)C(=O)N[C@H](C(=O)NCC(=O)N[C@@H](CC(=O)O)C(=O)N[C@@H](C)C(=O)N[C@@H](Cc1ccccc1)C(=O)O)[C@@H](C)CC (stereo partly specified) (H-AIAQ[ξAbu]LRRIGDAF-OH)
- IC50 [13]: 1300 nM

Molecule: CC[C@H](C)[C@H](NC(=O)[C@H](CCCNC(=N)N)NC(=O)[C@H](CCCNC(=N)N)NC(=O)[C@H](CC(C)C)NC(=O)[C@H](CCO)NC(=O)[C@H](CCC(N)=O)NC(=O)[C@H](C)NC(=O)[C@H](CC(C)C)NC(=O)[C@H](C)N)C(=O)NCC(=O)N[C@@H](CC(=O)O)C(=O)N[C@@H](C)C(=O)N[C@@H](Cc1ccccc1)C(=O)O (H-ALAQ[hSer]LRRIGDAF-OH)
- IC50 [13]: 3000 nM

Molecule: H-AIAQALRRIGDAL-OH
- IC50 [13]: 1200 nM

Other lines, results leading:

- IC50 [13]: 1600 nM
Molecule: CCCC[C@H](NC(=O)[C@H](C)NC(=O)[C@H](CC(=O)O)NC(=O)CNC(=O)[C@@H](NC(=O)[C@H](CCCNC(=N)N)NC(=O)[C@H](CCCNC(=N)N)NC(=O)[C@H](CC(C)C)NC(=O)[C@H](C)NC(=O)[C@H](CCC(N)=O)NC(=O)[C@H](C)NC(=O)[C@@H](NC(=O)[C@H](C)N)[C@@H](C)CC)[C@@H](C)CC)C(=O)O (H-AIAQALRRIGDA[Nle]-OH)

- IC50 [13]: 261 nM
Molecule: Ac-AIAEALRRIGDAF-NH2

- IC50 [13]: 313 nM
Molecule: H-AIAEQLRRIGDAF-NH2

- IC50 [13]: 2200 nM
Molecule: H-AIAQALRRIGDAF-OH

- IC50 [13]: > 3600 nM
Molecule: H-AIAQALRRIGDAY-OH

- IC50 [13]: > 10000 nM
Molecule: H-ALAQALREIGDAR-OH
